Assay results as given in ChEMBL document CHEMBL5252537, “Usnic Acid Benzylidene Analogues as Potent Mechanistic Target of Rapamycin Inhibitors for the Control of Breast Malignancies” (J Nat Prod, 2017).
Calls of active or inactive are those of the source. No cut-off for these calls is given here.

Tests used:
MCF7 [1] = assay: Inhibition of colony formation in human MCF7 cells assessed as reduction in colony diameter at 0.6 uM incubated for 8 days by inverted phase contrast microscopic analysis (reference value: 50 micrometer); format: functional; details: time 8 day
How it was run: (§1)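 Soft agar assay: 5 × 10^3 MCF-7 cells per well in a cell/agar matrix layered over a base agar layer. Overlaid with 10% serum medium containing 0.2 or 0.6 μM compound, or DMSO. Colonies photographed under inverted phase-contrast microscopy after 8 days. Matrix then solubilized, MTT added (4 h, 37 °C), detergent added, A570 read. Growth normalized to DMSO.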

[2] = target: Serine/threonine-protein kinase mTOR (Homo sapiens) (UniProt P42345); assay: Inhibition of mTOR in human […] cells assessed as reduction in phosphorylated 4E-BP1 level at 0.25 to 0.5 uM by Western blot analysis; format: cell-based; details: MCF7, dose 0.25-0.5 µM
How it was run: (§2)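 Cells seeded at 5 × 10^5 per 100 mm dish and allowed to attach overnight. Treated with compound or DMSO for 72 h (HGF 100 ng/mL added for MDA-MB-231). Lysed in RIPA buffer with protease inhibitors. 30 μg protein run on SDS-PAGE, transferred to PVDF, blocked in 5% BSA/TBST. Primary antibodies overnight at 4 °C, HRP secondary antibodies, chemiluminescent detection.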

MCF7 [3] = assay: Inhibition of colony formation in human MCF7 cells assessed as reduction in colony diameter at 0.2 uM incubated for 8 days by inverted phase contrast microscopic analysis (reference value: 50 micrometer); format: functional; details: time 8 day; how it was run: as §1
MDA-MB-231 [4] = assay: Antitumor activity against human MDA-MB-231/GFP cells xenografted in athymic nude mouse assessed as reduction in mean tumor volume at 10 mg/kg, ip measured after 34 days post inoculation (reference value: 1835 +/- 251 mm3); details: time 34 day
MCF7 [5] = assay: Inhibition of colony formation in human MCF7 cells at 0.6 uM incubated for 8 days by inverted phase contrast microscopic analysis; format: functional; details: MCF7, 192 h, time 8 day; how it was run: as §1
[6] = Toxicity in athymic nude mouse xenografted with human MDA-MB-231/GFP cells at 10 mg/kg, ip measured after 34 days post inoculation; details: in vivo, 816 h
MCF-10A = assay: Cytotoxicity against human MCF-10A cells at 6 times of IC50 incubated for 24 hrs by MTT assay; format: toxicity, cell-based
How it was run: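 MCF-10A cells seeded at 3 × 10^4/well and allowed to attach overnight. Treated with compound in serum-free medium, in triplicate, for 24 h; vehicle wells got the maximum DMSO amount. Doxorubicin (10 μM) was the positive control. MTT for 4 h, formazan dissolved in DMSO, A570 blank-subtracted. Cell numbers from a standard curve; viability expressed versus DMSO wells.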

MDA-MB-231 [7] = assay: Induction of autophagy in human MDA-MB-231 cells assessed as autophagic vacuoles by microscopic analysis; format: functional, cell-based
How it was run: (§3)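 Cells of each line treated with compound and examined by light microscopy for autophagic vacuoles, compared with control cells.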

MCF7 [8] = assay: Antitumor activity against human MCF7 cells xenografted in athymic nude mouse assessed as inhibition of tumor growth at 10 mg/kg, ip administered for 3 weeks; parameters: scale not given: the % may be the effect or the level left
MCF7 [9] = assay: Antitumor activity against human MCF7 cells xenografted in athymic nude mouse assessed as reduction in mean tumor volume at 10 mg/kg, ip measured after 75 days post inoculation (reference value: 1093 +/- 185 mm3); details: time 75 day
MCF7 [10] = assay: Induction of autophagy in human MCF7 cells assessed as increase in LC3 level at 0.4 to 0.8 uM by Western blotting analysis; format: functional, cell-based; details: dose 0.4-0.8 µM; how it was run: as §2
[11] = Toxicity in athymic nude mouse xenografted with human MCF7 cells at 10 mg/kg, ip measured after 75 days post inoculation; details: in vivo, 1800 h
[12] = target: Serine/threonine-protein kinase mTOR (Homo sapiens) (UniProt P42345); assay: Inhibition of mTOR in human MDA-MB-231 cells assessed as reduction in phosphorylated 4E-BP1 level at 0.25 to 0.5 uM by Western blot analysis; format: cell-based; details: dose 0.25-0.5 µM; how it was run: as §2
T47D = assay: Induction of autophagy in human T47D cells assessed as autophagic vacuoles by microscopic analysis; format: functional, cell-based; how it was run: as §3
[13] = target: Serine/threonine-protein kinase mTOR (Homo sapiens) (UniProt P42345); assay: In vivo inhibition of mTOR in human MCF7 cells xenografted in athymic nude mouse assessed as downregulation of phosphorylated 4E-BP1 level at 10 mg/kg, ip
MDA-MB-231 [14] = assay: Induction of autophagy in human MDA-MB-231 cells assessed as increase in beclin-1 level at 0.4 to 0.8 uM by Western blotting analysis; format: functional, cell-based; details: dose 0.4-0.8 µM; how it was run: as §2
[15] = target: Serine/threonine-protein kinase mTOR (Homo sapiens) (UniProt P42345); assay: In vivo inhibition of mTOR in human MCF7 cells xenografted in athymic nude mouse assessed as downregulation of phosphorylated S6K level at 10 mg/kg, ip
MCF7 [16] = assay: Induction of autophagy in human MCF7 cells assessed as increase in beclin-1 level at 0.4 to 0.8 uM by Western blotting analysis; format: functional, cell-based; details: dose 0.4-0.8 µM; how it was run: as §2
BT-474 = assay: Antiproliferative activity against human BT-474 cells incubated for 72 hrs by MTT assay; format: functional, cell-based; details: BT-474, 72 h
How it was run: (§4)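 Cells seeded at 5 × 10^3/well and allowed to attach overnight, then washed with PBS. Compound diluted from 10 mM DMSO stock into medium (100 ng/mL HGF added for c-Met-expressing cells), in triplicate, 72 h at 37 °C. MTT added for 4 h, formazan dissolved in DMSO, absorbance read at 570 nm. Cell numbers taken from a standard curve; IC50 calculated.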

MDA-MB-231 [17] = assay: Anti-invasive activity in human MDA-MB-231 cells after 24 hrs […]; format: functional, cell-based; details: MDA-MB-231, 24 h
MDA-MB-231 [18] = assay: Antimigratory activity in human MDA-MB-231 cells assessed as inhibition of cell migration after 23 hrs by scratch wound healing assay; format: functional, cell-based
How it was run: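 Cells seeded at 1 × 10^5/well and grown to a confluent monolayer, then scratched with a 200 μL pipet tip. Held 5 h in serum-free medium, then given medium with HGF (100 ng/mL) plus compound or DMSO. Norstictic acid (15 μM) was the positive control. Wound width photographed at 0 h and followed up to 24 h; cells MeOH-fixed. Percent migration from wound thickness versus DMSO wells; IC50 calculated.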

MCF7 [19] = assay: Antiproliferative activity against human MCF7 cells incubated for 72 hrs by MTT assay; format: functional, cell-based; details: MCF7, 72 h; how it was run: as §4
MDA-MB-468 = assay: Antiproliferative activity against human MDA-MB-468 cells incubated for 72 hrs by MTT assay; format: functional, cell-based; details: MDA-MB-468, 72 h; how it was run: as §4
[20] = target: Serine/threonine-protein kinase mTOR (Homo sapiens) (UniProt P42345); assay: In vivo inhibition of mTOR in human MDA-MB-231/GFP cells xenografted in athymic nude mouse assessed as downregulation of phosphorylated 4E-BP1 level at 10 mg/kg, ip

inhibition [2]: Active
inhibition [12]: Active
inhibition [13]: Active
inhibition [15]: Active
IC50 (BT-474): 390 nM
IC50 (MDA-MB-231 [17]): 420 nM
IC50 (MDA-MB-231 [18]; MDA-MB-231, 23 h): 510 nM
IC50 (MCF7 [19]): 280 nM
IC50 (MDA-MB-468): 350 nM
inhibition [20]: Active
Structure (SMILES): CC(=O)C1=C(O)C=C2Oc3c(C(=O)/C=C/c4ccc(OC(F)(F)F)cc4)c(O)c(C)c(O)c3[C@]2(C)C1=O
Activity (MCF7 [1]): 122 um
Activity (MCF7 [3]): 370 um
Activity (MDA-MB-231 [4]): 692 mm3
inhibition at 0.6 µM (MCF7 [5]): 75.3%
Activity [6]: Non-Toxic
Activity (MCF-10A): Non-Toxic
Activity (MDA-MB-231 [7]): Active
Activity (MCF7 [8]): 64.8%
Activity (MCF7 [9]): 385 mm3
Activity (MCF7 [10]): Active
Activity [11]: Non-Toxic
Activity (T47D): Active
Activity (MDA-MB-231 [14]): Active
Activity (MCF7 [16]): Active
Activity (MDA-MB-231 [18]): Dose-Dependent Effect
